Rows were chosen to be rich in hits. Some 2.8% of all compounds tested hit in one or more screens of this group.
pPAFAH inh – inhibitors of human plasma PAF acetylhydrolase (pPAFAH) | Q13093 | 330,000 compounds, 1.5% hits | inhibition, % at 3.39 µM | recombinant pPAFAH, FP-rhodamine probe fluorescence polarization;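 active means inhibition above the mean inhibition across the screen plus 3 SD, cut at about 25% in these data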;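 further: inhibitors block binding of the rhodamine activity-based probe so polarization drops; 0% = enzyme with DMSO and 100% = wells lacking pPAFAH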
mABHD4 FP – inhibitors of mouse ABHD4. Q8VD66. purified mABHD4, FP-Rh probe fluorescence polarization. inhibition, % at 8.92 µM. 370,000 compounds, 0.54% hits. AID 720543;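 active means inhibition exceeding the mean over every tested compound plus 3 SD, cut at about 30% in these data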;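 further: 0% = plate median of compound wells and 100% = S159A mutant with DMSO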
Target sequence (Q8VD66 whole entry, looked up): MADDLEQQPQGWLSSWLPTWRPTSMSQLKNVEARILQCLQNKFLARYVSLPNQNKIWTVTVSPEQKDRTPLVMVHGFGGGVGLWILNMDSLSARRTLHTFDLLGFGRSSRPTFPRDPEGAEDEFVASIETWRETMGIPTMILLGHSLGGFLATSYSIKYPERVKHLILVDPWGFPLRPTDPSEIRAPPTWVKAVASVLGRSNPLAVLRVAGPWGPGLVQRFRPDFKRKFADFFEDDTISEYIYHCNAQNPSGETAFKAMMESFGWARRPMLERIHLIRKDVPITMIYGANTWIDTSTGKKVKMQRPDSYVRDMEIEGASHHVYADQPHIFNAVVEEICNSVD
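Test system: mABHD4 protein | Buffer or medium: HEPES pH 7.0 buffer, 150 mM NaCl, 0.01% Pluronic F-127 | Probe or stimulus: FP-Rh fluorescent activity-based probe, added after compound pre-incubation | Timing: Pre-incubation 45 min, probe exposure 60 min, at 25 °C | Technique: Fluorescence polarization, excitation 525 nm, emission 598 nm, BODIPY TMR filters | Repeats: Single well per compound (singlicate)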
PAFAH1B3 inh – PAFAH1B3 (human) inhibition; Q15102; recombinant PAFAH1B3, FP-rhodamine probe, fluorescence polarization; inhibition, % at 3.39 µM; 340,000 compounds, 0.28% hits; AID 492972;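 active means inhibition above the screen-wide average of all tested compounds plus 3 SD, cut at about 25% in these data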;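 further: 0% = enzyme with DMSO only and 100% = wells lacking PAFAH1B3 protein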
Target sequence (Q15102 whole entry, looked up): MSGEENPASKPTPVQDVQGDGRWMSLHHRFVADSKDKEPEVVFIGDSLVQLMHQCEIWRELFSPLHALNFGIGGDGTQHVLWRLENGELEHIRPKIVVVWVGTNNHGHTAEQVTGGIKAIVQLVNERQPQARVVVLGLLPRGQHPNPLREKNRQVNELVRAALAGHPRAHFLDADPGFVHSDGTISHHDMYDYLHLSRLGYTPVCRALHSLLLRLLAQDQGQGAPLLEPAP
HTRA1 inh – blocks human HTRA1 serine peptidase; inhibition, % at 5.96 µM; recombinant HTRA1, FP-rhodamine activity-based probe, fluorescence polarization; AID 504803; 340,000 compounds, 0.5% hits; Q92743; in the data active means inhibition above about 36%;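 further: 0% = enzyme with DMSO and 100% = wells lacking enzyme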
PAFAH1B2 inh – blocks human PAF acetylhydrolase 1b catalytic subunit 2; AID 492953; P68402; 340,000 compounds, 1.2% hits; recombinant PAFAH1B2, FP-rhodamine activity probe, fluorescence polarization; inhibition, % at 3.39 µM;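 active means inhibition above the mean of all tested compounds plus 3 SD, cut at about 24% in these data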;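 further: 0% = enzyme with DMSO and 100% = wells lacking PAFAH1B2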
Target sequence (P68402 whole entry, looked up): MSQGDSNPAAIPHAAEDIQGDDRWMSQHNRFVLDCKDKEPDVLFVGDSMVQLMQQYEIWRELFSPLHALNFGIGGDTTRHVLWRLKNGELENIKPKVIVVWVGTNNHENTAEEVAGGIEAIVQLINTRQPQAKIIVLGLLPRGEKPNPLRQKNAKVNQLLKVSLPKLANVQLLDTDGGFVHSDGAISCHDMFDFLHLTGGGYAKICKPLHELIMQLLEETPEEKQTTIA
PAFAH2 FP inh – PAFAH2 (human) inhibition. Q99487. recombinant PAFAH2, FP-rhodamine activity probe, fluorescence polarization. inhibition, % at 3.39 µM. 340,000 compounds, 0.99% hits;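 active means inhibition above the mean over all tested compounds plus 3 SD, cut at about 30% in these data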;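 further: inhibitors block probe labeling of enzyme so polarization drops; 0% = enzyme with DMSO and 100% = wells lacking PAFAH2 protein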
PAFAH2 confirm – confirmation of human PAFAH2 inhibitors. recombinant PAFAH2, FP-rhodamine activity probe, fluorescence polarization. 2,300 compounds, 65% hits. inhibition, % at 3.39 µM. AID 493030. shares compounds with PAFAH2 FP inh;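 active means mean inhibition over three repeats above a set limit taken from the earlier primary screen, cut at about 30% in these data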;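 further: inhibitor blocks binding of rhodamine activity probe so polarization falls; 0% = enzyme with DMSO and 100% = wells lacking PAFAH2 protein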
* = called active by the depositor; · = not tested or not shown.

SMILES | pPAFAH inh | mABHD4 FP | PAFAH1B3 inh | HTRA1 inh | PAFAH1B2 inh | PAFAH2 FP inh | PAFAH2 confirm
COc1cc(/C=C/C(=O)OCC(=O)NCc2ccc(F)cc2)ccc1O | 9.2 | -3.0 | 5.0 | -0.1 | 4.2 | 69.3* | 56.3*
O=C(C1CCCN(S(=O)(=O)c2cccc3ccccc23)C1)N1CCN(Cc2ccccc2)CC1 (stereo unspecified) | · | -5.6 | · | · | · | · | ·
CCC(=O)N1CCC(C(=O)NC2CCCc3ccccc32)CC1 (stereo unspecified) | · | -1.5 | · | · | · | · | ·
COc1cc(/C=C2\N=C(c3ccccc3)OC2=O)ccc1OCc1c(C)no[n+]1[O-] | 4.5 | 4.0 | -0.7 | 3.6 | 2.9 | 1.2 | ·
N#C[C@H](N)[C@H]1O[C@@H](n2ccc(=O)[nH]c2=O)[C@H](O)[C@@H]1O | · | 9.8 | · | · | · | · | ·
COc1nc(OCCNC(=O)Nc2ccccc2)nc(N(C)C)n1 | -6.9 | -11.7 | 10.4 | 3.1 | -0.6 | 0.4 | ·
CN(C)S(=O)(=O)c1cccc(NC(=O)COC(=O)/C=C/c2ccc3c(c2)OCO3)c1 | 5.5 | -1.3 | 2.1 | -13.7 | -0.8 | 73.8* | 62.0*
Cc1cc(/C=C2\SC(N)=NC2=O)c(C)n1-c1ccccc1 | 6.6 | 2.6 | -4.0 | 2.9 | 0.2 | 48.6* | 32.8*
Cc1c(Cl)cnc(NC(=O)COC(=O)/C=C/c2ccco2)c1Cl | · | 7.9 | -0.8 | 5.2 | 2.9 | 34.0* | 21.9
Cn1cc(C2(C)CCOc3ccccc32)c2ccccc21 (stereo unspecified) | · | -5.8 | · | · | · | · | ·
Cc1ccc(C(=O)CSc2nnc(-c3ccccn3)n2-c2ccccc2)cc1 | · | 0.7 | · | · | · | · | ·
CC1(C)CC(=O)c2cc3c(nc2C1)CC(C)(C)CC3=O | 3.4 | 5.1 | 0.8 | -4.2 | 8.7 | 50.5* | 34.2*
CC(C)(C)C(=O)OC12CCCN(C1)/C(=C/c1cccnc1)C2 (stereo unspecified) | · | -7.1 | · | · | · | · | ·
FC(F)(F)c1cccc(N2CCN(C3=Nc4ccccc4Sc4ccccc43)CC2)c1 | · | -3.1 | · | · | · | · | ·
O=C(COC(=O)c1ccc(Cl)nc1)NC1CCCCCC1 | 4.2 | 2.9 | -5.5 | 5.6 | -0.8 | 22.9 | ·
CCc1ccccc1SCc1noc(C(=O)NCC2CCCO2)c1C(=O)O (stereo unspecified) | 0.5 | -1.1 | 6.2 | -0.1 | 16.0 | 40.4* | 26.4
COc1ccc(C(=O)OCC(=O)NCc2ccccc2)c(OC)c1OC | 2.2 | 1.9 | -2.5 | 11.7 | 2.0 | 56.8* | 56.3*
S=C1NC[C@H](Cc2ccccc2)N1CC1CCN(CCCC2CCCCC2)CC1 | · | 4.5 | · | · | · | · | ·
O=C(CSc1nnc(-c2ccncc2)n1-c1ccc(Cl)cc1)c1ccc(Cl)c(Cl)c1 | · | 2.8 | · | · | · | · | ·
CCN(CC)C(=O)Oc1ccc(Cl)c2cccnc12 | 0.2 | 2.2 | 4.3 | -17.7 | 2.0 | -1.3 | ·
COc1cc(NC(=O)c2cccnc2)ccc1NC(=O)c1ccccc1Cl | 6.7 | 4.9 | 2.2 | -2.4 | -1.2 | 1.1 | ·
CC(=O)Nc1ccc(C(=O)OCC(=O)Nc2ccccc2F)cc1 | -1.7 | -5.0 | 0.6 | -4.7 | 2.1 | 69.0* | 70.0*
Cc1ccc(C(=O)OCC(=O)N2CCc3ccccc32)cc1 | 3.0 | -6.8 | 3.7 | -4.0 | -0.2 | 63.4* | 62.7*
CCOc1cc(CNc2cccc3ccccc23)cc(Br)c1OCC(=O)NC(C)(C)C | 9.1 | · | 8.5 | -11.5 | 3.4 | 4.0 | ·
CCCCOCCCNC(=O)C[C@H]1C[C@@]2(C(=O)OC)C(=C[C@H](C(C)C)O[C@@H]2C2CC2)N(Cc2ccc(Cl)cc2Cl)C1=O | · | -2.7 | · | · | · | · | ·
SMILES | pPAFAH inh | mABHD4 FP | PAFAH1B3 inh | HTRA1 inh | PAFAH1B2 inh | PAFAH2 FP inh | PAFAH2 confirm
Cc1cccc(NC(=O)Nc2nc3ncccn3c2-c2ccccc2)c1 | · | 3.0 | · | · | · | · | ·
O=C(COC(=O)c1ccc2ncsc2c1)Nc1ccccc1Br | -5.2 | 2.6 | 5.8 | 2.8 | -0.2 | 62.7* | 43.0*
O=C(COC(=O)/C=C/c1ccco1)NCCc1ccccc1 | 4.7 | -0.9 | 12.2 | -2.0 | 2.5 | 32.5* | 20.6
CCCOc1ccccc1/C=C(\C#N)C(=O)Nc1cccc(C)n1 | 3.0 | 2.9 | 8.8 | 0.1 | 2.1 | 57.6* | 51.9*
Cc1ccc(C(=O)OCC(=O)NC2CCCC2)cc1 | 21.9 | -2.1 | 0.0 | -2.1 | 4.7 | 82.1* | 76.4*
CCCC(=O)Nc1ccc(C(=O)n2ccc(C)n2)cc1 | 3.1 | 3.9 | -1.7 | 31.1 | 3.9 | 48.9* | 40.7*
O=C(COC(=O)c1cccs1)Nc1cccc(S(=O)(=O)N2CCCCC2)c1 | 7.3 | -8.2 | 18.5 | -20.1 | -6.3 | 68.8* | 63.5*
O=C(COC(=O)C12CC3CC(CC(O)(C3)C1)C2)Nc1cccc(Br)c1 | · | -20.5 | 7.6 | -4.6 | 9.6 | 74.3* | 69.1*
COc1ccc(S[C@]2(C(=O)N(C)C)CC(=O)N(c3ccc(Cl)cc3)[C@@H]2c2ccc(OC)cc2)cc1 | · | -15.7 | · | · | · | · | ·
CCS(=O)c1ccccc1C(=O)OCC(=O)Nc1cccc(S(=O)(=O)N2CCCCC2)c1 (stereo unspecified) | -2.5 | -1.6 | -7.2 | -5.3 | 0.0 | 58.7* | 53.4*
CN(C(=O)COC(=O)c1ccc(Cl)c(S(=O)(=O)N2CCCCC2)c1)C1(C#N)CCCCC1 | 1.5 | 0.3 | 3.3 | -1.9 | 1.1 | 30.3* | 15.2
CSc1ncccc1C(=O)OCC(=O)NC12CC3CC(CC(C3)C1)C2 | 5.2 | 1.5 | 3.0 | -18.2 | 12.7 | 72.0* | 72.3*
Cc1cccc(NC(=O)CNC(=O)c2ccc(-n3cncn3)c([N+](=O)[O-])c2)c1C | -2.2 | -0.4 | 5.0 | -2.0 | -3.6 | 38.3* | -2.9
O=C(O)c1cccc(NC(=O)c2cccc(S(=O)(=O)Nc3cccc([N+](=O)[O-])c3)c2)c1 | -1.4 | -9.4 | 4.4 | -0.9 | 2.8 | -5.8 | ·
CCOc1ccc(N2C(=O)CSC2=S)cc1 | -11.0 | -32.8 | 5.6 | -4.4 | -5.3 | -1.6 | ·
COc1ccc(C(=O)CSc2nc(C)cc(C)n2)cc1C | 10.9 | 8.5 | 5.8 | -5.9 | 2.6 | 41.8* | 1.8
NC(=O)C1CC(=O)N(c2ccc(OCC(=O)N3CCCC3)cc2)C1 (stereo unspecified) | · | 2.3 | 6.2 | -9.7 | 1.7 | 57.5* | 47.6*
Nc1cc(Cl)ccc1C(=O)OCC(=O)NC1CCCCCCC1 | 7.4 | -2.2 | 0.2 | -4.3 | 0.9 | 47.4* | 41.5*
Nn1c(SCC(=O)Nc2ccc(OCc3ccccc3)cc2)nnc1-c1cc(-c2ccc(Cl)cc2)n[nH]1 | · | -3.4 | · | · | · | · | ·
COC(=O)CSc1ccc(S(=O)(=O)N2CCOCC2)cc1[N+](=O)[O-] | 1.0 | 5.1 | 6.0 | 5.2 | 6.3 | 2.6 | ·
CN(C)c1ccc(NC(=S)OC2CCC23CCC(c2ccccc2)CC3)cc1 (stereo unspecified) | · | -0.2 | · | · | · | · | ·
Oc1cccc(/C=N/N2CCCCC2)c1O | 14.5 | 19.6 | 13.7 | 16.9 | 6.3 | 1.1 | ·
Cc1noc(C)c1COc1ccc(C(=O)OCC(=O)Nc2cccc(S(=O)(=O)N3CCOCC3)c2)cc1 | 7.8 | -26.4 | -0.9 | -13.9 | 0.7 | 72.2* | 64.5*

Screens as filed in PubChem BioAssay.
